Read-outs that look alike come from different tables or passages of the source.
What was measured:
Population PK = assay: Population PK; set-up: species or system human; conditions: for Food effect against fasted on KA: covariate multiplier
Summary of the method: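 Plasma GBPA came from 14 multiple-dose subjects (372 points) and 10 earlier single-dose fasted subjects (47 points). Modelling used NONMEM with FOCE and interaction. Doses were converted to GBPA equivalents by molecular-weight ratio. One- and two-compartment models with first-order absorption and linear elimination were tested, with additive, proportional or combined residual error. Between-subject variability and interoccasion variability were log-normal, and food condition was tested as a covariate.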

[1] = type: in vivo, human; conditions: for AUC(0-t) / Tmax / half-life / Cmax: male, human, plasma, 600 mg; for AUC(0-t) / Tmax / half-life: oral; for AUC(0-t): AUC4h; for Cmax: po, 600 mg camostat mesylate oral
Summary of the method: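 Night doses were fasted. Cohort 1 took daytime doses after a meal, except a fasted day-1 morning dose. Cohort 2 dosed 30 min premeal on day 1, then 1 h premeal. Plasma GBPA was measured by LC-MS/MS and analysed noncompartmentally. Food ratios came from a mixed-effects model on ln Cmax and AUC24h.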

SARS‐Cov‐2 infection = conditions: read-out: EC50 value of GBPA that inhibited SARS-CoV-2 infection; cited from earlier work
[2] = test system: SARS‐CoV‐2 infection of a cell line derived from human airway epithelial cells (Calu‐3); conditions: cited from earlier work
[3] = Solubility / Biopharmaceutics Classification System class; type: physicochemical; conditions: inferred from solubility and structure-suggested poor permeability
[4] = cited from earlier work
[5] = Phase I safety and tolerability assessment; type: in vivo, human; conditions: for safety and tolerability: multiple administration, healthy adults
Summary of the method: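 Healthy Japanese men took 600 mg orally four times daily on day 1 and days 3–9. Monitoring throughout covered symptoms, physical examination, and supine blood pressure and pulse. It also covered temperature, oxygen saturation, weight, hematology, biochemistry, coagulation and spot urinalysis. ECGs were 12-lead plus monitor, and adverse events were recorded.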

[6] = cited from earlier work; remark: listed apart in the source
[7] = in vivo
[8] = cited from earlier work; remark: listed apart in the source
TMPRSS2 = conditions: cited from earlier work
[9] = Cohort 2, Day 1, 30 min before a meal
[10] = Cohort 2, Day 3, 1 h before a meal
[11] = Cohort 2, Day 9, 1 h before a meal
[12] = Cohort 1, Day 1, Fasted, mean (SD)
[13] = Cohort 1, Day 3, Fed, mean (SD)
[14] = Cohort 1, Day 9, Fed, mean (SD)
[15] = Cohort 2, Day 1, 30 min before a meal, mean (SD)
[16] = Cohort 2, Day 3, 1 h before a meal, mean (SD)
[17] = Cohort 2, Day 9, 1 h before a meal, mean (SD)

SMILES: N=C(N)Nc1ccc(C(=O)Oc2ccc(CC(=O)O)cc2)cc1 [GBPA, 4‐(4‐guanidinobenzoyloxy)phenylacetic acid]
- Food effect against fasted on KA (Population PK; 30 min before a meal, FIXED): 1.0 FIXED
- Food effect against fasted on KA (Population PK; 1 h before a meal, FIXED): 1.0 FIXED
- Food effect against fasted on KA (Population PK; Fed): 0.0807
- Absorption rate constant (KA) (Population PK; PopPK fixed effect estimate): 5.91 h⁻¹
- Lag time (Population PK; PopPK fixed effect estimate): 0.319 h
- IOV on FA (Population PK; interoccasion variability): 35.8 % CV
- IOV on KA (Population PK; interoccasion variability): 105 % CV
- Proportional residual error (Population PK; intra-subject variability): 0.39 % CV
- Vd/F (Population PK; male, human, plasma, oral): 904 L
- clearance (Population PK; male, human, plasma, oral): 11300 mL/min
- exposure of GBPA compared with the fasted state ([1]; 1 h before a meal): no significant difference
- AUC4h against fasted, geometric mean ratio (95% confidence interval) ([1]; Cohort 1, Day 3, Fed): 0.31 (0.23, 0.43)
- Cmax against fasted, geometric mean ratio (95% confidence interval) ([1]; Cohort 1, Day 3, Fed): 0.28 (0.18, 0.42)
- AUC4h against fasted, geometric mean ratio (95% confidence interval) ([1]; Cohort 1, Day 9, Fed): 0.30 (0.21, 0.43)
- Cmax against fasted, geometric mean ratio (95% confidence interval) ([1]; Cohort 1, Day 9, Fed): 0.27 (0.17, 0.42)
- AUC4h against fasted, geometric mean ratio (95% confidence interval) [1, 9]: 0.43 (0.29, 0.64)
- Cmax against fasted, geometric mean ratio (95% confidence interval) [1, 9]: 0.50 (0.31, 0.86)
- AUC4h against fasted, geometric mean ratio (95% confidence interval) [1, 10]: 0.53 (0.31, 0.91)
- Cmax against fasted, geometric mean ratio (95% confidence interval) [1, 10]: 0.57 (0.30, 1.08)
- AUC4h against fasted, geometric mean ratio (95% confidence interval) [1, 11]: 0.79 (0.46, 1.37)
- Cmax against fasted, geometric mean ratio (95% confidence interval) [1, 11]: 0.95 (0.51, 1.75)
- Cmax and AUC relative to values under fasted conditions ([1]; administered after a meal and at 30 min before a meal): not more than 50%
- exposure of GBPA compared with the fasted state ([1]; after a meal and 30 min before a meal): significantly lower
- AUC(0-t) [1, 12]: 683 ng·h/mL
- AUC(0-t) [1, 13]: 206 ng·h/mL
- AUC(0-t) [1, 14]: 194 ng·h/mL
- AUC(0-t) [1, 15]: 227 ng·h/mL
- AUC(0-t) [1, 16]: 366 ng·h/mL
- AUC(0-t) [1, 17]: 556 ng·h/mL
- Tmax ([1]; Tmax, Cohort 1, Day 1, Fasted, median (range)): 1 h
- Tmax ([1]; Tmax, Cohort 1, Day 3, Fed, median (range)): 2 h
- Tmax ([1]; Tmax, Cohort 1, Day 9, Fed, median (range)): 2 h
- Tmax ([1]; Tmax, Cohort 2, Day 1, 30 min before a meal, median (range)): 1 h
- Tmax ([1]; Tmax, Cohort 2, Day 3, 1 h before a meal, median (range)): 1 h
- Tmax ([1]; Tmax, Cohort 2, Day 9, 1 h before a meal, median (range)): 1 h
- half-life ([1]; half-life, plasma GBPA elimination): < 2 h
- Tmax ([1]; median Tmax, fasted conditions, 30 min before a meal, and 1 h before a meal): 1 h
- Tmax ([1]; median Tmax, fed conditions): 2 h
- half-life ([1]; t1/2, Cohort 1, Day 1, Fasted, mean (SD), n = 6): 1.58 h
- half-life ([1]; t1/2, Cohort 1, Day 3, Fed, mean, n = 2): 1.33 h
- half-life ([1]; t1/2, Cohort 1, Day 9, Fed, mean (SD), n = 3): 1.16 h
- half-life ([1]; t1/2, Cohort 2, Day 1, 30 min before a meal, mean (SD)): 1.35 h
- half-life ([1]; t1/2, Cohort 2, Day 3, 1 h before a meal, mean (SD), n = 6): 1.05 h
- half-life ([1]; t1/2, Cohort 2, Day 9, 1 h before a meal, mean (SD)): 0.962 h
- Cmax [1, 12]: 371 ng/mL
- Cmax [1, 13]: 95.8 ng/mL
- Cmax [1, 14]: 93.5 ng/mL
- Cmax [1, 15]: 177 ng/mL
- Cmax [1, 16]: 218 ng/mL
- Cmax [1, 17]: 367 ng/mL
- EC50 (SARS‐Cov‐2 infection): 178 nM

SMILES: CN(C)C(=O)COC(=O)Cc1ccc(OC(=O)c2ccc(NC(=N)N)cc2)cc1.CS(=O)(=O)O [camostat mesylate, dimethylcarbamoylmethyl 4‐(4‐guanidinobenzoyloxy)phenylacetate monomethanesulfonate]
- SARS-CoV-2 infection of Calu-3 cells [2]: prevented
- Biopharmaceutics Classification System class [3]: class 3
- presence in plasma after oral administration [4]: not detectable
- findings in safety laboratory values, vital signs, or ECG parameters ([5]; 600 mg q.i.d.): no clinically significant findings
- serious adverse events or deaths ([5]; 600 mg q.i.d.): no serious adverse events or deaths
- safety and tolerability ([5]; 600 mg q.i.d.): no safety concerns were raised
- safety and tolerability ([5]; 600 mg q.i.d., listed as Camostat mesylate): safe and tolerated
- QTcF change from baseline ([5]; all subjects): ≤ 60 ms
- QTcF interval ([5]; any postbaseline visit, all subjects): ≤ 480 ms
- solubility [6]: soluble
- human equivalent dose converted from the dog NOAEL [7]: 3333 mg
- half-life in human plasma [8]: ≤ 1 min
- TMPRSS2 inhibition (TMPRSS2): inhibited

Reference: PMC8239543 (Clinical and Translational Science, 2021)
